The source made the active and inactive calls. No cut-off for these calls is given here.
Experiments:
HT-1080 [1] = assay: Cytotoxicity against human HT1080 cells at 3 uM after 48 hrs by WST-8 assay; type: functional, cell-based
In short: (§1)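 Seeded at 5 × 10^3 cells/well; compound added after 24 h and incubated 48 h. WST-8 reagent then added for 0.5 h at 37 °C, 5% CO2, with absorbance read at 450 nm. A549, PC-3, LNCaP and VCaP were kept in RPMI-1640 + 10% FBS; HT1080 in DMEM + 10% FBS. Means ± SD, n = 3; Student's t-test against vehicle.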

VCaP [2] = assay: Induction of apoptosis in human VCaP cells assessed as late apoptotic cells at 3 uM in presence of pan-caspase inhibitor zVAD-FMK after 24 hrs by Annexin V-FITC/propidium iodide staining-based flow cytometry (reference value: 0.1%); type: functional
PC-3 [3] = assay: Cytotoxicity against human PC3 cells at 100 uM after 6 hrs by WST-8 assay; type: functional, cell-based
In short: (§2)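 WST-8 viability read at 450 nm after 6 h exposure to 100 μM compound. Reagent incubated 0.5 h at 37 °C. A549 and PC-3 were kept in RPMI-1640 + 10% FBS; HT1080 in DMEM + 10% FBS.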

[4] = biological target: T1, Androgen receptor/Baculoviral IAP repeat-containing protein 2 (Homo sapiens, UniProt P10275+Q13490); assay: Induction of AR/cIAP1 interaction in human 22Rv1 cells assessed as ubiquitin proteasome system mediated androgen receptor protein degradation at 3 uM by Western blot analysis; type: cell-based; settings: TDE = time-dependent effect
T1 sequence (P10275 whole entry, looked up): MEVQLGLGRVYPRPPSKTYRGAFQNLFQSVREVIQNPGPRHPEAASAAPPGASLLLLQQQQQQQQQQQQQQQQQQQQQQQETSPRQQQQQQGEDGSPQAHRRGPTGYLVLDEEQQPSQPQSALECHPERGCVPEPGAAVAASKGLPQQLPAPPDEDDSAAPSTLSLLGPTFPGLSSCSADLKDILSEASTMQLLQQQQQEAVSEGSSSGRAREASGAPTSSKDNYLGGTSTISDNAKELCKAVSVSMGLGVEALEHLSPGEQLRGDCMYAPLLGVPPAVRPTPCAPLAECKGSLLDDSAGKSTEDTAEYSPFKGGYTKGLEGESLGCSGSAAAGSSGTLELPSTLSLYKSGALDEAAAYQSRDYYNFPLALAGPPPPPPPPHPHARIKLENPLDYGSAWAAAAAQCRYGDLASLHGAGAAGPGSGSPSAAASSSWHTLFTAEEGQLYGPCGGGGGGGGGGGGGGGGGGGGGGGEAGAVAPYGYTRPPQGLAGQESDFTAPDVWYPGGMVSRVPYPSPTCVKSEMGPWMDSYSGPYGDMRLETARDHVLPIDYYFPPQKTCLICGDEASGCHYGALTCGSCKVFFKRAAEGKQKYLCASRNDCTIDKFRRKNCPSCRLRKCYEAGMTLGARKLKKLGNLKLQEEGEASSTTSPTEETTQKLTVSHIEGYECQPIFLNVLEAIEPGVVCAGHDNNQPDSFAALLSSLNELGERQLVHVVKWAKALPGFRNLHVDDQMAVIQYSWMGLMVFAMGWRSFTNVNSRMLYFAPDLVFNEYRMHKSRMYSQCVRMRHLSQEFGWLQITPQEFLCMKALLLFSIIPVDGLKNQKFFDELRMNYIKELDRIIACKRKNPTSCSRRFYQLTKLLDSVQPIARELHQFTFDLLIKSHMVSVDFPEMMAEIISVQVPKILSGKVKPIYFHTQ
T1 sequence (Q13490 whole entry, looked up): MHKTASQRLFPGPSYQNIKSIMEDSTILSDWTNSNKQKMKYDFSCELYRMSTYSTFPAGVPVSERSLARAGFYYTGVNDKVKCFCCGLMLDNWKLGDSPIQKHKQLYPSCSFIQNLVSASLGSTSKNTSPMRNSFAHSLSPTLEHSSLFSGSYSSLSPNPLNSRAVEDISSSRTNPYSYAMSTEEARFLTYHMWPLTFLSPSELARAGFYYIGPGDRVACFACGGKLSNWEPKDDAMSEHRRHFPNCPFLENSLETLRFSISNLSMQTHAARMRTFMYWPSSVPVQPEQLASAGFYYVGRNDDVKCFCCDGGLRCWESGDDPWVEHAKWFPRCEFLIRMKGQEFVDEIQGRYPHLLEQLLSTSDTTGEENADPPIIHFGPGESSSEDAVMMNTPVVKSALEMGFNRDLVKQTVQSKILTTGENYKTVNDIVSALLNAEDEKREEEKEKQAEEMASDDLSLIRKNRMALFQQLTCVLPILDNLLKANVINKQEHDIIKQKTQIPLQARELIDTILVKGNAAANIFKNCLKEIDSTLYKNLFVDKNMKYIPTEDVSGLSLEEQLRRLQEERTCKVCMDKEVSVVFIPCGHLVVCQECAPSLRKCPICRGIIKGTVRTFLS
In short: (§3)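 22Rv1 cells were treated with compound, or with separate ligands (30 μM or 3 μM each), for 6 h. Lysates in SDS buffer (0.1 M Tris pH 8.0, 1% SDS) were normalized by BCA, run on SDS-PAGE and immunoblotted. AR/GAPDH ratio was normalized to vehicle as 100. DC50 is the concentration giving 50% AR reduction; means ± SD, n = 3; t-test against vehicle.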

PC-3 [5] = assay: Cytotoxicity against human PC3 cells at 3 uM after 48 hrs by WST-8 assay; type: functional, cell-based; in short: as §1
[6] = biological target: T1, Androgen receptor/Baculoviral IAP repeat-containing protein 2; assay: Induction of AR/cIAP1 interaction in human 22Rv1 cells assessed as ubiquitin proteasome system mediated androgen receptor protein degradation at 3 uM in presence of proteasome inhibitor MG132 after 6 hrs by Western blot analysis; type: cell-based
In short: (§4)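 22Rv1 or VCaP cells were given 3 μM degrader with or without 10 μM proteasome inhibitor over a time course. AR was detected by Western blot (SDS lysis, BCA normalization) and AR/GAPDH was normalized to vehicle as 100. Means ± SD, n = 3.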

[7] = biological target: T1, Androgen receptor/Baculoviral IAP repeat-containing protein 2; assay: Induction of AR/cIAP1 interaction in human VCaP cells assessed as ubiquitin proteasome system mediated androgen receptor protein degradation by measuring reduction in DHT-stimulated PSA mRNA expression at 3 uM after 24 hrs by qPCR analysis; type: cell-based
In short: (§5)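 VCaP cells were held 2 days in phenol red-free RPMI + 5% charcoal-stripped FBS, then given 1 nM DHT with or without 3 μM compound for 24 h. RNA was isolated and cDNA made from 1 μg with oligo-dT. qPCR used the comparative Ct method, with values relative to vehicle = 1. Means ± SD, n = 3.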

[8] = biological target: T1, Androgen receptor/Baculoviral IAP repeat-containing protein 2; assay: Induction of AR/cIAP1 interaction in human 22Rv1 cells assessed as ubiquitin proteasome system mediated androgen receptor protein degradation at 3 uM after 6 hrs by Western blot analysis; type: cell-based; in short: as §3
A549 [9] = assay: Cytotoxicity against human A549 cells at 3 uM after 48 hrs by WST-8 assay; type: functional, cell-based; in short: as §1
VCaP [10] = assay: Induction of apoptosis in human VCaP cells assessed as necrotic cells at 3 uM after 24 hrs by Annexin V-FITC/propidium iodide staining-based flow cytometry (reference value: 0.5%); type: functional
VCaP [11] = assay: Induction of apoptosis in human VCaP cells assessed as early apoptotic cells at 3 uM in presence of pan-caspase inhibitor zVAD-FMK after 24 hrs by Annexin V-FITC/propidium iodide staining-based flow cytometry (reference value: 0.5%); type: functional
VCaP [12] = assay: Cytotoxicity against human VCaP cells at 3 uM after 48 hrs by WST-8 assay; type: functional, cell-based; in short: as §1
[13] = biological target: T1, Androgen receptor/Baculoviral IAP repeat-containing protein 2; assay: Induction of AR/cIAP1 interaction in human VCaP cells assessed as ubiquitin proteasome system mediated androgen receptor protein degradation by measuring reduction in DHT-stimulated NKX3.1 mRNA expression at 3 uM after 24 hrs by qPCR analysis; type: cell-based; in short: as §5
A549 [14] = assay: Cytotoxicity against human A549 cells at 100 uM after 6 hrs by WST-8 assay; type: functional, cell-based; in short: as §2
LNCaP = assay: Cytotoxicity against human LNCAP cells expressing androgen receptor at 3 uM after 48 hrs by WST-8 assay; type: functional, cell-based; in short: as §1
VCaP [15] = assay: Induction of apoptosis in human VCaP cells assessed as early apoptotic cells at 3 uM after 24 hrs by Annexin V-FITC/propidium iodide staining-based flow cytometry (reference value: 0.5%); type: functional
[16] = biological target: T1, Androgen receptor/Baculoviral IAP repeat-containing protein 2; assay: Induction of AR/cIAP1 interaction in human VCaP cells assessed as ubiquitin proteasome system mediated androgen receptor protein degradation at 3 uM in presence of proteasome inhibitor MG132 after 6 hrs by Western blot analysis; type: cell-based; in short: as §4
VCaP [17] = assay: Induction of apoptosis in human VCaP cells assessed as increase in cleaved PARP levels at 1 to 3 uM after 24 hrs by Western blot method; type: functional, cell-based
In short: (§6)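 VCaP cells were treated 24 h with compound, or with 3 μM compound plus graded pan-caspase inhibitor. Cleaved caspase-3 and cleaved PARP were detected by Western blot of SDS lysates normalized by BCA.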

[18] = biological target: T1, Androgen receptor/Baculoviral IAP repeat-containing protein 2; assay: Induction of AR/cIAP1 interaction in human VCaP cells assessed as ubiquitin proteasome system mediated androgen receptor protein degradation by measuring reduction in DHT-stimulated KLK2 mRNA expression at 3 uM after 24 hrs by qPCR analysis; type: cell-based; in short: as §5
VCaP [19] = assay: Induction of apoptosis in human VCaP cells assessed as caspase-3 activation at 3 uM in presence of proteasome inhibitor MG132 after 9 hrs by Western blot method; type: functional, cell-based
In short: (§7)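 VCaP cells were incubated 9 h with 3 μM compound and/or 10 μM proteasome inhibitor. Apoptotic markers were assessed by Western blot.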

VCaP [20] = assay: Induction of apoptosis in human VCaP cells assessed as increase in cleaved PARP levels at 1 to 3 uM in presence of pan-caspase inhibitor zVAD-FMK after 24 hrs by Western blot analysis; type: functional, cell-based; in short: as §6
VCaP [21] = assay: Induction of apoptosis in human VCaP cells assessed as caspase-3 activation at 1 to 3 uM in presence of pan-caspase inhibitor zVAD-FMK after 24 hrs by Western blot analysis; type: functional, cell-based; in short: as §6
VCaP [22] = assay: Induction of morphological changes in human VCaP cells at 3 uM after 24 hrs by phase contrast microscopic analysis; type: functional, cell-based
In short: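 VCaP cells were treated 24 h with 3 μM compound and imaged by phase-contrast microscopy.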

VCaP [23] = assay: Induction of apoptosis in human VCaP cells assessed as viable cells at 3 uM in presence of pan-caspase inhibitor zVAD-FMK after 24 hrs by Annexin V-FITC/propidium iodide staining-based flow cytometry (reference value: 98.9%); type: functional; settings: read-out: Activity
VCaP [24] = assay: Induction of apoptosis in human VCaP cells assessed as viable cells at 3 uM after 24 hrs by Annexin V-FITC/propidium iodide staining-based flow cytometry (reference value: 98.9%); type: functional; settings: read-out: Activity
HT-1080 [25] = assay: Cytotoxicity against human HT1080 cells at 100 uM after 6 hrs by WST-8 assay; type: functional, cell-based; in short: as §2
VCaP [26] = assay: Induction of apoptosis in human VCaP cells assessed as late apoptotic cells at 3 uM after 24 hrs by Annexin V-FITC/propidium iodide staining-based flow cytometry (reference value: 0.1%); type: functional
[27] = biological target: T1, Androgen receptor/Baculoviral IAP repeat-containing protein 2; assay: Induction of AR/cIAP1 interaction in human 22Rv1 cells assessed as ubiquitin proteasome system mediated androgen receptor protein degradation at 1 to 3 uM after 6 hrs by Western blot analysis; type: cell-based; in short: as §3
VCaP [28] = assay: Induction of apoptosis in human VCaP cells assessed as increase in cleaved PARP levels at 3 uM in presence of proteasome inhibitor MG132 after 9 hrs by Western blot method; type: functional, cell-based; in short: as §7
VCaP [29] = assay: Induction of apoptosis in human VCaP cells assessed as necrotic cells at 3 uM in presence of pan-caspase inhibitor zVAD-FMK after 24 hrs by Annexin V-FITC/propidium iodide staining-based flow cytometry (reference value: 0.5%); type: functional
[30] = biological target: T1, Androgen receptor/Baculoviral IAP repeat-containing protein 2; assay: Induction of AR/cIAP1 interaction in human VCaP cells assessed as ubiquitin proteasome system mediated androgen receptor protein degradation by measuring reduction in DHT-stimulated TMPRSS2 mRNA expression at 3 uM after 24 hrs by qPCR analysis; type: cell-based; in short: as §5
VCaP [31] = assay: Induction of apoptosis in human VCaP cells assessed as caspase-3 activation at 1 to 3 uM after 24 hrs by Western blot analysis; type: functional, cell-based; in short: as §6

CN[C@@H](C)C(=O)N[C@H](C(=O)N1CCC[C@H]1c1nc(C(=O)c2cccc(OCCOCCOCCOCCOc3ccc(Cn4c(C)c(C#N)c(-c5ccc(C#N)cc5)c4C)cc3)c2)cs1)C1CCCCC1
Activity (HT-1080 [1]): inactive | Activity (VCaP [2]): 0.6% | Activity (PC-3 [3]): Active | Activity [4]: Tde | Activity (PC-3 [5]): inactive | Activity [6]: inactive | Activity [7]: Active | Activity [8]: Active | Activity (A549 [9]): inactive | Activity (VCaP [10]): 0.3% | Activity (VCaP [11]): 1.5% | Activity (VCaP [12]): Active | Activity [13]: Active | Activity (A549 [14]): Active | Activity (LNCaP): Active | Activity (VCaP [15]): 11.6% | Activity [16]: inactive | Activity (VCaP [17]): Active | Activity [18]: Active | Activity (VCaP [19]): inactive | Activity (VCaP [20]): inactive | Activity (VCaP [21]): inactive | Activity (VCaP [22]): Active | viability at 3 µM (VCaP [23]): 96.8% | viability at 3 µM (VCaP [24]): 87.7% | Activity (HT-1080 [25]): Active | Activity (VCaP [26]): 0.4% | Activity [27]: Active | Activity (VCaP [28]): inactive | Activity (VCaP [29]): 1.1% | Activity [30]: Active | Activity (VCaP [31]): Active

Reference: ChEMBL document CHEMBL4219028, “Development of Protein Degradation Inducers of Androgen Receptor by Conjugation of Androgen Receptor Ligands and Inhibitor of Apoptosis Protein Ligands” (J Med Chem, 2018)
